Experimental data gathered from unrelated publications.
Lines come from different studies, so protocols differ.
Target: Casein kinase I isoform alpha (CSNK1A1, Homo sapiens, UniProt P48729)

SMILES	observed	action	technique	cells	tested at	measurement	value
CN(C)C1CCN(CC#Cc2nn(C3CCCC3)c3nc(NCc4ccccc4)ncc23)C1 (stereo not drawn)	enzyme activity	inhibitor	FRET	–	1 µM	inhibition	2%
Cc1c(NC(=O)c2cc(C(N)=O)nc3cc(F)ccc23)c(C(F)(F)F)nn1Cc1ccc(C#N)cc1	cell-free assay	–	competition with immobilised ligand	–	1 µM	remaining binding	72%
CCN1CCN(Cc2ccc(NC(=O)c3ccc(C)c(/C=C/c4cnc5[nH]ccc5c4OC)c3)cc2C(F)(F)F)CC1	target engagement in cells	inhibitor	chemoproteomics	A-375	50 nM	inhibition	-59.4%
COc1cc(OC)c(C=C2C(O)=Nc3ccccc32)c(OC)c1	cell-free assay	inhibitor	–	–	0.5 µM	remaining signal	59.6%
CCC(=O)N[C@@H]1CC[C@H](C(=O)N(C)c2ccc(-c3nc4ccccc4o3)cc2)C1	cell-free assay	–	competition with immobilised ligand	–	1 µM	remaining binding	100%
COc1cc2ncnc(Nc3ccc(Oc4ccccc4)cc3C)c2cc1OC	enzyme activity	inhibitor	–	–	1 µM	inhibition	3%
O=C(Nc1cnn(-c2csc(C(=O)NC3COC3)c2)c1)Nc1c(F)cccc1Cl	enzyme activity	inhibitor	–	–	5 µM	remaining activity	76.6%
CC(C)(C)c1nc(-c2cccc(NS(=O)(=O)c3c(F)cccc3F)c2F)c(-c2ccnc(N)n2)s1	enzyme activity	inhibitor	radiometric	–	1 µM	remaining activity	94%
Cc1cc(-n2nc(Cc3cc(F)cc(C(F)(F)F)c3)nc2C)ccc1C(N)=O	cell-free assay	–	competition with immobilised ligand	–	1 µM	remaining binding	100%
O=Nc1c(-c2c(O)[nH]c3cc(Br)ccc23)[nH]c2ccccc12	enzyme activity	inhibitor	–	–	0.5 µM	activity vs control	95.1%
CNc1cccc2cc(C(=O)Nc3ccc(C(=O)O)cc3)c(=O)[nH]c12	enzyme activity	inhibitor	–	–	10 µM	inhibition	3.5%
COc1cccc2c(NCc3ccccc3)nc(-n3c(N)nc4ccccc43)nc12	target engagement in cells	inhibitor	chemoproteomics	–	20 mM	inhibition	4.9%
Cc1cc(Nc2cc(N3CCN(C)CC3)nc(Sc3ccc(NC(=O)C4CC4)cc3)n2)[nH]n1	enzyme activity	inhibitor	–	–	0.5 µM	activity vs control	96.7%
Nc1c(C(=O)NCc2ccc(C(=O)NCCCC3CCCCC3)cc2)cnn1-c1ccccc1	cell-free assay	–	competition with immobilised ligand	–	0.1 µM	remaining binding	100%
CC(C)(O)[C@H]1CC[C@H](Nc2ccc3ncc(-c4cccc(C(F)(F)F)c4)n3n2)CC1	enzyme activity	inhibitor	–	–	1 µM	remaining activity	91.4%
Cc1ccc(C(=O)Nc2ccc(CN3CCN(C)CC3)c(C(F)(F)F)c2)cc1C#Cc1cnc2cccnn12	enzyme activity	inhibitor	–	–	23.5 nM	remaining activity	86%
CO[C@H]1CC[C@H](CNc2ccc(S(=O)(=O)NC(=O)c3ccc(N4CCN(CC5=C(c6ccc(Cl)cc6)CC(C)(C)CC5)CC4)cc3Oc3cnc4[nH]ccc4c3)cc2[N+](=O)[O-])CC1	cell-free assay	–	competition with immobilised ligand	–	1 µM	remaining binding	85%
COc1cc2c(Nc3ccc(Br)cc3F)ncnc2cc1OCC1CCN(C)CC1	cell-free assay	–	–	–	0.5 µM	remaining signal	102%
CCc1ccccc1C(=O)Nc1n[nH]c2c(C)c(F)c(C3C(C#N)=C(C)N(C)C(C)=C3C#N)cc12	cell-free assay	–	competition with immobilised ligand	–	1 µM	remaining binding	96%
O=C1NC(=O)c2cc(Nc3ccc(F)cc3)c(Nc3ccc(F)cc3)cc21	cell-free assay	inhibitor	–	–	0.5 µM	remaining signal	88%
CN(c1ccnc(CNc2nc(Nc3ccc4c(c3)CC(=O)N4)ncc2C(F)(F)F)n1)S(C)(=O)=O	cell-free assay	–	competition with immobilised ligand	–	1 µM	remaining binding	81%
COc1cc2ncnc(Nc3ccc(F)c(Cl)c3)c2cc1OCCCN1CCOCC1	cell-free assay	–	–	–	0.5 µM	remaining signal	98.6%
COc1cc(-c2cn(C3CCc4c(F)cccc4N(CC(F)(F)F)C3=O)nn2)ccc1-n1cnc(C)c1 (stereo not drawn)	cell-free assay	–	competition with immobilised ligand	–	1 µM	remaining binding	100%
CCN1CCN(Cc2ccc(NC(=O)c3ccc(C)c(Oc4ccnc5[nH]ccc45)c3)cc2C(F)(F)F)CC1	target engagement in cells	inhibitor	chemoproteomics	A-375	5 µM	inhibition	-60.9%
